In the library only some 2.6% were active in any assay of this set; here they are far more common.
Xi reactivation – activators of inactive X chromosome reactivation, primary screen, imaging, XiGFP fibroblasts, GFP high-content imaging, set 2; 360,000 compounds, 0.055% hits; XiGFP mouse fibroblasts, % GFP-positive cells imaging, 3 d; cells co-treated with 5-aza-dC sensitizer; scaled so ellipticine positive control = 100%; AID 743238, 2013; activation, % at 7.58 µM;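 active = mean normalized replicate activation at least 10% and every replicate at or above 10%; inconclusive = only one of the two criteria met; inactive = mean below 10% and not all replicates reach 10%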
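System: XiGFP fibroblasts, SV40-immortalized. Medium: DMEM plus 5-aza-dC sensitizer. Doses: single point. Timing: 3 d treatment, 15 min room-temperature fixation. Control set: ellipticine 6 µM.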
Wnt act – Wnt/beta-catenin pathway activators, primary screen, cell-based, plate reader, single point. Wnt/beta-catenin reporter cell assay, activator. activation, % at 9.35 µM. 300,000 compounds, 1.2% hits. AID 743398, 2014; in the data active = activation above about 30%, passing the limit was not always enough; inconclusive = no clear call, values can overlap the other calls
esBAF inh – Bmi1 luciferase reporter increase in mESCs, primary screen, esBAF inhibitor project, mouse ES cells, Bmi1 luciferase knock-in, single point; 24 h; 100% = twice the neutral-well signal; reporter increase, % at 12.5 µM; 350,000 compounds, 2% hits; AID 602393, 2012; in the data active = activation above about 40%; inconclusive = no clear call, values can overlap the other calls;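 also: a rise in the Bmi1 reporter signal indicates esBAF inhibition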
Vif imaging – HIV Vif self-association inhibitors, primary screen, imaging, HEK293T, single point | HEK293T cells, Vif self-association by quenched fluorescence, 24 h | inhibition, % at 7.49 µM | 340,000 compounds, 0.35% hits | AID 602346, 2012; in the data active = inhibition above about 50%, passing the limit was not always enough; inconclusive = no clear call, values can overlap the other calls; inactive = below about 31%
MITF act – activators of MITF-driven TRPM1 promoter reporter, primary screen, cell-based, SK-MEL-5, luciferase, single point; AID 588334, 2011; SK-MEL-5 TRPM1-promoter luciferase, 24 h; % of positive control, neutral wells = 0; 300,000 compounds, 0.75% hits; activation, % at 12.5 µM;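 active = mean activation of at least 80% with every replicate also reaching 80%; inconclusive = mean reaches 80% but some replicate falls short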
Hits are given with their value; i = inactive; ? = inconclusive; nt = no result given.

SMILES | Xi reactivation | Wnt act | esBAF inh | Vif imaging | MITF act
CC(=Nc1ccc(O)cc1)c1sc2ccccc2c1O | nt | nt | nt | i | i
C/C(=C\C(=O)Nc1cc(C)on1)c1ccccc1 | nt | nt | ? | i | 81.9
COc1cccc(-c2nc(-c3ccc(Br)o3)no2)c1 | i | 45 | nt | i | i
CN(C(=O)c1ccco1)c1nc(-c2ccc(Cl)cc2)cs1 | i | i | i | i | i
O=C(Nc1ccc(F)cc1)N1CCc2ccccc2C1 | i | 57 | nt | i | i
O=c1oc(/C=C/c2ccco2)nc2sc3c(c12)CCC3 | nt | i | i | i | 82
Cc1cc(OCc2nc3ccccc3s2)ccc1N | i | 41 | i | i | nt
Cc1noc(C)c1C(=O)Nc1nc(-c2cc(F)ccc2F)cs1 | i | i | 74 | i | i
CC(=O)N1[C@@H]2c3cccc(=O)n3C[C@H]1[C@H](CO)[C@H]2C(=O)NC1CCCC1 | i | nt | i | nt | nt
O=C(Nc1ccc(O)cc1)c1ccc(NC(=O)c2cccs2)cc1 | i | i | i | i | i
CCCC(=O)N1CCC1(C)C(=O)Nc1cc(-c2ccccc2)nn1C (configuration not stated) | i | 33 | 55 | i | nt
C[C@@H]1CN([C@@H](C)CO)C(=O)c2cc(NS(C)(=O)=O)ccc2O[C@H]1CN(C)S(=O)(=O)c1cccs1 | i | nt | i | nt | nt
CCOC(=O)c1cccc(COC(=O)c2cccc(-c3nnc(-c4ccccc4)o3)c2)c1 | i | 54.7 | nt | i | i
CC(C)NC(=O)N1C[C@H]2[C@@H](c3ccccc31)[C@@H](CO)N2C(=O)Nc1ccccc1 | i | nt | i | nt | nt
COc1ccccc1C#Cc1cnc2c(c1)C(=O)N([C@H](C)CO)C[C@H](C)[C@H](CN(C)C(C)=O)O2 | i | nt | i | nt | nt
COc1cc(OC)cc(C(=O)NCC(=O)Nc2ccc(C)c(Cl)c2)c1 | i | 46 | i | i | i
CC(=O)c1cccc(OCc2cc(C(=O)N(C)Cc3ccc(C)o3)no2)c1 | i | i | i | i | i
CCOC(=O)N1CCN(C(=O)c2cc(COc3c(F)cccc3F)on2)CC1 | i | 44.7 | 57.8 | i | i
O=C1c2ccccc2C(=O)N1CCc1c[nH]c2ccccc12 | i | i | nt | i | 111
Cc1cc(NC(=O)c2ccccc2)sc1C | nt | 54 | i | nt | i
CC(=O)NCC1(O)CCCC(C)C1 (configuration not stated) | i | 40.8 | nt | i | i
C[C@@H]1CN([C@@H](C)CO)S(=O)(=O)c2ccc(C#CCN(C)C)cc2O[C@H]1CN(C)S(C)(=O)=O | i | nt | i | nt | nt
O=Nc1c(-c2c(O)[nH]c3cc(Br)ccc23)[nH]c2ccccc12 | i | 77.3 | 111.1 | i | i
COc1cc(SC)ccc1C(=O)NC1CCCCC1 | nt | i | 54.1 | i | i
O=C(/C=C/c1ccco1)NC(=S)Nc1ccccn1 | nt | 42 | 46 | i | nt
SMILES | Xi reactivation | Wnt act | esBAF inh | Vif imaging | MITF act
O=C(CN1CCOCC1)NCC[C@H]1CC[C@@H](NC(=O)Nc2ccc(Cl)cc2)[C@H](CO)O1 | i | nt | i | nt | nt
CCOc1ccc(/C=C2\CCC(C3CCCC3)C2=O)cc1 (configuration not stated) | i | ? | i | i | 123
CCN1C(=O)[C@@H]2Cc3c([nH]c4ccccc34)C(c3cc(OC)c(OC)c(OC)c3)N2C1=S (some centres not stated) | 26 | i | i | i | i
COc1cc(C2C3=C(COC3=O)Oc3cc4c(cc32)OCO4)cc(OC)c1O (configuration not stated) | i | i | nt | 60 | i
NNC(=O)COc1cccc2cccnc12 | nt | i | i | i | i
CSc1ncccc1C(=O)OCC(=O)c1ccc(C)s1 | i | i | 58 | i | i
N#CC(Cc1ccc(OC(F)F)cc1)c1nc2ccccc2[nH]1 (configuration not stated) | i | i | 60 | i | 91
Nc1ccc(-c2nc3cc([N+](=O)[O-])ccc3o2)cc1 | i | 44 | i | i | i
COc1ccc(C(=O)Cc2cc3cccc(OC)c3oc2=O)cc1 | i | i | ? | i | i
CCCOC(=O)c1ccc(NC(=O)c2cnccn2)cc1 | nt | nt | 59 | i | i
CCOC(=O)N1CCN(C(=O)c2cc(COc3ccc(F)cc3F)on2)CC1 | i | i | nt | i | i
COc1ccc(NC(=O)C2CCCN(c3ncccn3)C2)cc1 (configuration not stated) | i | i | i | i | i
COc1ccc2c3c([nH]c2c1)[C@@H](CO)N(C)CC31CN(S(=O)(=O)c2cn(C)cn2)C1 | i | nt | nt | nt | nt
CSc1ccccc1NC(=O)COc1ccccc1Cl | nt | nt | i | i | i
O=C(CC(=O)c1ccncc1)c1ccccc1 | i | i | nt | i | i
Cc1ccc(S(=O)(=O)N[C@@H]2CC[C@H](CC(=O)NCCc3ccncc3)O[C@@H]2CO)cc1 | i | nt | i | nt | nt
COc1ccc(-c2noc(-c3ccccc3Cl)n2)cc1OC | nt | i | ? | nt | 86
COc1cc([C@H]2c3[nH]c4ccccc4c3C[C@H]3C(=O)N4[C@@H](c5cc(OC)c(OC)c(OC)c5)c5[nH]c6ccccc6c5C[C@H]4C(=O)N23)cc(OC)c1OC | nt | nt | i | i | i
CO[C@H]1CN(C)C(=O)c2cc(NC(=O)C3CC3)ccc2OC[C@@H](C)N(C(=O)c2ccncc2)C[C@@H]1C | i | nt | i | nt | nt
COc1ccccc1Nc1nc(-c2cccc([N+](=O)[O-])c2)cs1 | i | i | nt | i | nt
N#CC(Cc1cccs1)c1nc2ccccc2[nH]1 (configuration not stated) | i | i | i | i | nt
CC(C)NC(=O)N1[C@H](CO)[C@@H](c2ccccc2)C12CN(Cc1cc(F)cc(F)c1)C2 | i | nt | nt | nt | nt
CC(C)(C)C(=O)NNC(=O)CCCOc1ccc(Cl)cc1Cl | nt | nt | i | i | i
O=C(N/N=C/c1ccc(Cl)cc1)c1ccc2c(c1)OCO2 | i | i | 63 | i | i
c1ccc2c(c1)ncn2CCCOc1ccc2c(c1)CCC2 | nt | 38 | i | i | nt
SMILES | Xi reactivation | Wnt act | esBAF inh | Vif imaging | MITF act
C(=C\c1nc(-c2ccncc2)no1)/c1ccccc1 | i | 40 | i | i | i
CCOC(=O)Nc1ccc2c(CN(C)Cc3ccc(F)cc3)cc(=O)oc2c1 | i | i | i | i | i
CSc1ncccc1C(=O)OCC(=O)c1ccc(Cl)s1 | i | i | i | i | nt
C[C@@H]1CN([C@@H](C)CO)C(=O)CCCn2cc(nn2)CO[C@@H]1CN(C)Cc1ccc(C(F)(F)F)cc1 | i | nt | i | nt | nt
O=C(Nc1ccc(-c2cn3ccsc3n2)cc1)C1CC1 | nt | 42 | i | i | i
O=C(NNS(=O)(=O)c1ccccc1)C1CCN(S(=O)(=O)c2ccccc2)CC1 | nt | 42.3 | i | i | i
COc1cccc(NC(=S)NC(=O)/C=C/c2ccco2)c1 | i | i | i | 102 | i

Assay outcomes as filed in PubChem.
